Assay [1] is described as follows: In vitro inhibitory concentration of compound against TNF-alpha release in human peripheral blood mononuclear cells was determined. Type of assay: functional. In a few lines:
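PBMCs isolated by ficoll from healthy donor blood and plated at 1 × 10^6 cells/mL in RPMI with 10% FBS. Compounds were added for 30 min before stimulation with LPS (25 ng/mL final). After 6 h at 37 °C, supernatant TNF-α was measured by ELISA.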

Assay [2] addresses T1, Cannabinoid receptor 2 (Homo sapiens, UniProt P34972). In words: Binding affinity against human cannabinoid receptor 2 in chinese hamster ovary cells using WIN-55212-2 mesylate[57-3H]. Type of assay: cell-based, CHO.
Assay [3] concerns the target T1, Cannabinoid receptor 2. In words: Percent Inhibition of binding at 100 nM against human cannabinoid receptor 2 in chinese hamster ovary cells by using a radioligand WIN-55212-2 mesylate[57-3H]. Type of assay: cell-based. The settings on record: CHO.
Assay [4] has as its system Mus musculus. Briefly: Effective dose of compound against inhibition of LPS stimulated TNF-alpha release when administered intravenously in mice. It counts as functional. The settings on record: iv. In short, it runs like this:
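Female BALB/c mice, 6–8 weeks old. Compound in 10% propylene glycol/PBS was co-injected iv with LPS (E. coli O111:B4, 10 μg/mL in the dosing solution, 0.1 mL per mouse). Serum was taken 60 min later and TNF-α measured by ELISA; 8 mice per group, mean ± SD.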

Assay [5] relates to Mus musculus. Briefly: Percentage reduction of serum TNF-alpha when dose of 50 mg/kg was administered orally in mice. It counts as functional. The settings on record: route oral. In a few lines:
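Female BALB/c mice, 6–8 weeks old, given compound by gavage in 50% propylene glycol/water 10 min before iv LPS (0.1 mL of 10 μg/mL in PBS). Serum TNF-α was measured by ELISA 60 min after LPS; 8 mice per group, mean ± SD.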

A further assay addresses Cannabinoid receptor 1 (Homo sapiens, UniProt P21554). In words: Binding affinity of compound against human cannabinoid receptor 1 in chinese hamster ovary cells by using radioligand CP-55940. It counts as cell-based, CHO. In short, it runs like this: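 CHO-K1 membranes expressing human CB1; CP55,940 used as radiolabelled tracer (routinely 10 nM). Bound label collected by filtration and measured by scintillation counting.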

For assay [6], the target named is T1, Cannabinoid receptor 2. In words: Percent Inhibition of binding at […] against human cannabinoid receptor 2 in chinese hamster ovary cells by using a radioligand WIN-55212-2 mesylate[57-3H]. Type of assay: cell-based. The settings on record: CHO.

This note sets out measurements from ChEMBL document CHEMBL1144952 (J Med Chem, 2003).

T1 sequence (P34972 whole entry): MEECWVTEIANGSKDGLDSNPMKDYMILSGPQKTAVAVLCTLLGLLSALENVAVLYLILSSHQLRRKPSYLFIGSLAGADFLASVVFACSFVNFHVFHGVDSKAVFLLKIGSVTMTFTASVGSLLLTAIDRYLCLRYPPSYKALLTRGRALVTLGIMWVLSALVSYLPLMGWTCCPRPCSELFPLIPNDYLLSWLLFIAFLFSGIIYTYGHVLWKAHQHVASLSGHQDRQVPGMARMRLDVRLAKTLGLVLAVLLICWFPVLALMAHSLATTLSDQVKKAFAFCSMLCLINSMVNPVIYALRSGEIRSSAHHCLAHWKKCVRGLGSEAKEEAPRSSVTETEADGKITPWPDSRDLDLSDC
Chain of Cannabinoid receptor 1 (P21554 whole entry): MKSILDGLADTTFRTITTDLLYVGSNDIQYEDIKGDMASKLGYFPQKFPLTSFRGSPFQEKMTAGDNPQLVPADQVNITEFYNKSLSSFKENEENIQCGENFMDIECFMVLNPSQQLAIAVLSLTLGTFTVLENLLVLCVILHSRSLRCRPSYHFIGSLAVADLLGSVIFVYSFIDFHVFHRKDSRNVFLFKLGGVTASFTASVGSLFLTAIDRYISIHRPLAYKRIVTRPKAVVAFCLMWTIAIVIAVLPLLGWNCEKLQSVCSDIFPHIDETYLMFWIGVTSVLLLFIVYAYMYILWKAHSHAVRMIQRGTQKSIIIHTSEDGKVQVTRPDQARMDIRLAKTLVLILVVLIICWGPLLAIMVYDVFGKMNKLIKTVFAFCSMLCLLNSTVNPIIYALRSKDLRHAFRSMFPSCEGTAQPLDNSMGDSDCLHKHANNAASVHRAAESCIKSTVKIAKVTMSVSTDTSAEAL

In general, IC50 refers to the concentration that gives 50% inhibition. Higher therefore signals a need for much substance. One may read the Ki as a dissociation constant, usually derived from enzyme kinetics or from competition with a known ligand. A lower Ki goes with a stronger hold on the target. `COc1ccccc1CNC(=O)c1nn(CCN2CCOCC2)c2c(OC)cccc12` came in with an IC50 in assay [1] of 43000 nM. Moreover, the Ki at Cannabinoid receptor 2 [2] was found to be 77 nM.
As a reminder, the inhibition is the percentage by which the read-out fell short of the control. With `CCCc1c(C(=O)NC2C(C)(C)[C@@H]3CC[C@@]2(C)C3)c2cccc(OC)c2n1CCN1CCOCC1` (some centres not stated), the inhibition on Cannabinoid receptor 2 [3] stood at 6%.
`CCc1c(C(=O)NC2C(C)(C)[C@@H]3CC[C@@]2(C)C3)c2cccc(OC)c2n1CCN1CCOCC1` (some centres not stated) gave a Ki on Cannabinoid receptor 2 [2] of 110 nM.
As a reminder, the ED50 is the dose at which the effect has come halfway, by size or by number of responders. Low readings indicate an effect at a small dose, high ones a need for a large dose. Regarding `COc1cccc2c3c(=O)n([C@@H]4C(C)(C)[C@@H]5CC[C@@]4(C)C5)ccc3n(CCN3CCOCC3)c12`, in the assay on Mus musculus [4], the ED50 is 2 mg/kg. The same molecule registered an IC50 in assay [1] of 8000 nM. This molecule gave a Reduction in the assay on Mus musculus [5] of 61%. The Ki on Cannabinoid receptor 2 [2] is 1 nM; at Cannabinoid receptor 1, 16 nM.
Turning to `COc1cccc2c(C(=O)NC3C(C)(C)[C@@H]4CC[C@@]3(C)C4)nn(CCN3CCOCC3)c12` (some centres not stated), the IC50 in assay [1] is 30000 nM. In addition, the results for the Ki on Cannabinoid receptor 2 [2] and on Cannabinoid receptor 1 were 2 nM and 24 nM, respectively.
`COc1ccccc1Cn1ccc2c(c1=O)c1cccc(OC)c1n2CCN1CCOCC1`: inhibition in assay [1] was half-maximal at 7000 nM (IC50). The Ki at Cannabinoid receptor 2 [2] is 67 nM; at Cannabinoid receptor 1, 3700 nM.
Molecule `COc1cccc2c(C(=O)NC(c3ccccc3)c3ccccn3)nn(CCN3CCOCC3)c12` (configuration not stated) showed a 50% inhibitory concentration (IC50) in assay [1] of 20000 nM. Moreover, the values for the Ki at Cannabinoid receptor 2 [2] and at Cannabinoid receptor 1 were 146 nM and 162 nM, respectively.
As for `COc1cccc2c(C(=O)N(Cc3c(F)cccc3Cl)C(C)C)nn(CCN3CCOCC3)c12`, the midpoint of inhibition in assay [1], the IC50, lay at 36000 nM. The same molecule displayed a Ki on Cannabinoid receptor 2 [2] of 69 nM.
In turn, `COc1cccc2c(C(=O)NC3C(C)(C)[C@@H]4CC[C@@]3(C)C4)cn(CCN3CCOCC3)c12` (some centres not stated) yielded an IC50 in assay [1] of 13000 nM. In addition, the Ki on Cannabinoid receptor 2 [2] worked out at 11 nM; at Cannabinoid receptor 1, 245 nM.
For the molecule `COc1cccc2c3c(=O)n(C(c4ccccc4)c4ccccn4)ccc3n(CCN3CCOCC3)c12` (configuration not stated), at Cannabinoid receptor 2 [6], the inhibition was determined as 13%.
Molecule `COc1cccc2c(C(=O)NC3C(C)(C)[C@@H]4CC[C@@]3(C)C4)c(C)n(CCN3CCOCC3)c12` (some centres not stated) came in with an IC50 in assay [1] of 33000 nM. The Ki at Cannabinoid receptor 2 [2] came out at 29 nM; at Cannabinoid receptor 1, 8 nM.
